The values that follow come from paper PMC9828401 (Acta Biochimica et Biophysica Sinica, 2022).

“Also recorded” adds a separate entry of the source. Where two headings read alike, the source gives them in different places. Ends that are not written are not given here.

Data set [1] has as its system RGC-5 cells. Kind of data set: TUNEL assay, MPP-treated RGC-5 cells. The class given is cell-based, mouse. To be noted: 8 mM MPP; for TUNEL signal (MPP-induced apoptosis): pre-treatment with 10 μM peptide.
In data set [2] the test system is RGC-5 cells. Kind of data set: MTT cell viability assay, MPP-treated RGC-5 PD cell model. The class given is cell-based, mouse. To be noted: for protection against decrease of cell viability induced by MPP: 0.1–100 μM, 2 h before 8 mM MPP. Put shortly: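 RGC-5 cells were seeded at 4×10⁴ per well and pretreated with test compound (0.1–100 μM) for 2 h before 8 mM MPP. After 24 h, MTT (0.5 mg/mL) was added for 4 h and formazan was dissolved in isopropanol. Readout was OD₅₇₀, expressed as % of cells without MPP. At least four parallel replicates, repeated three times.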

The test system of data set [3] is PAC1-R. To be noted: cited from earlier work.
The conditions of data set [4]: ref [20], [21]; cited from earlier work.
Data set [5] has as its system PAC1-R promoter sequence (−2019 bp to −1739 bp). Kind of data set: ChIP-PCR, PAC1-R promoter sequence, RGC-5 cells. The conditions noted are these: RGC-5, 1 μM, 15 min; antibody to PAC1-R C-terminus; 280 bp product. The class given is cell-based, mouse.
Data set [6] relates to PACAP promoter. Kind of data set: PACAP promoter activity assay. The class given is cell-based, mouse. To be noted: RGC-5; for positive effect on PACAP’s promoter activity: over 10 μM.
Data set [7] has as its system M-PAC1R(Cys25/Ala25)-eGFP. In words: Confocal microscopy of nuclear translocation of M-PAC1R. The class given is cell-based, mouse. The conditions noted are these: 1 μM, 15 min. Put shortly: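 CHO-K1 cells stably expressing C-terminally eGFP-tagged PAC1-R Cys25/Ala25 mutant, from lipofection, G418 (0.8–1 mg/mL) selection and limiting-dilution cloning; at least three clones with similar receptor levels run in parallel. Cells grown in 10% FBS medium at 37°C, 5% CO₂. Exposed to 1 μM test compound or none for 15 min; eGFP imaged by confocal microscopy (ex 488 nm, em 545 nm). ≥3 replicates, repeated three times.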

In data set [8] the test system is PAC1-R promoter. Kind of data set: PAC1-R promoter activity assay. Format: cell-based, mouse. The conditions noted are these: RGC-5.
Data set [9] relates to PAC1-EC1. The conditions noted are these: PAC1-EC1 pre-saturated with PACAP(28–38); previous study; ref [19]; cited from earlier work.
Data set [10] deals with PAC1-R in RGC-5 cells. The class given is cell-based, mouse. The conditions noted are these: 15 min; for PAC1-R level in RGC-5 cells (immunofluorescence) / nuclear translocation of PAC1-R in RGC-5 cells: 1 μM.
Data set [11] concerns PACAP. In words: PACAP level determined by ELISA in RGC-5 cells. Format: cell-based, mouse. The conditions noted are these: for positive effect on PACAP expression level: over 10 μM.
Data set [12] concerns PAC1-R. In words: Western blot of PAC1-R in RGC-5 cells. The conditions noted are these: for PAC1-R expression by Western blot: 0.1 μM to 100 μM. Format: cell-based, mouse. The gist of the method:
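RGC-5 cells (F12, 10% FBS) were treated for 30 min with test compound (0.01–100 μM), with or without 50 μM 2-bromopalmitate; controls received serum-free medium. Blots were run by SDS-PAGE/PVDF, probed with rabbit anti-PAC1-R (C-terminal aa 506–525) and anti-β-actin, and detected with HRP-ECL.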
In general terms: In western blotting, separated proteins are transferred to a membrane and probed.

Data set [13] concerns PACAP promoter sequence (−858 bp to −536 bp). In words: ChIP-PCR, PACAP promoter sequence, RGC-5 cells. Format: cell-based, mouse. The conditions noted are these: RGC-5, 1 μM, 15 min; antibody to PAC1-R C-terminus; 320 bp product.
Data set [14] deals with PAC1-R. To be noted: cited from earlier work. This is another data set of the same source.
The test system of data set [15] is PAC1R-eGFP. Kind of data set: Confocal microscopy of nuclear translocation of PAC1R-eGFP in PAC1R-CHO cells. To be noted: 1 μM, 15 min, vs control cells. The class given is cell-based, mouse. The gist of the method:
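CHO-K1 cells (DMEM, 10% FBS, 37°C, 5% CO₂) stably transfected with C-terminally eGFP-tagged wild-type or Cys25Ala PAC1-R, selected with G418 (0.8–1 mg/mL) and cloned by limiting dilution; at least three matched clones were used. Cells were exposed to 1 μM test compound for 15 min, then imaged by confocal microscopy (ex 488/em 545 nm). Translocation was taken as nuclear/whole-cell fluorescence, with ≥3 replicates repeated three times.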

For data set [16] the following is noted: ref [10]; cited from earlier work.
The subject of data set [17] is PAC1-R. To be noted: cited from earlier work. The source holds these as a separate data set.
Data set [18] has as its target T1, recombinant PAC1-EC1 protein.
T1 chain: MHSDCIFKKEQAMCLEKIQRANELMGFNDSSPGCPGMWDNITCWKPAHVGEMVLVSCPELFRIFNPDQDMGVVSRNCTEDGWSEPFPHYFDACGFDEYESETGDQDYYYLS
In words: ITC. (ITC needs no label: the signal is the heat of the interaction.)

Setting [19] is: RGC-5, 50 μM 2-bromopalmitate with 1 μM peptide.

With `C[n+]1ccc(-c2ccccc2)cc1` [MPP, 1-methyl-4-phenylpyridinium, reference compound], in data set [1] (24 h), the “number of TUNEL-positive cells” value is reported as “increased the number of TUNEL-positive cells”. For the same molecule, in data set [2] (8 mM MPP, MTT assay), the “apoptosis in RGC-5 cells” value is “significant apoptosis”. Moreover, in [2] (RGC-5, 8 mM MPP, 24 h, MTT, % of cells without MPP), the “cells remaining viable after MPP” value was “about 31%”.
For “PACAP(6-38): PAC1-R antagonist (FTDSYSRYRKQMAVKKYLAAVLGKRYKQRVKNK; ends and bridges not checked; UniProt P18509 137-169, looked up, fragment)”, the “antagonism of PAC1-R” value in data set [3] (ref [15]) is on record as “full antagonist”.
Take GRKKRRQRRRP [TAT]: in data set [4], the cytoprotective activities result is “significant cytoprotective activities”. Further, the “TUNEL signal (MPP-induced apoptosis)” value in data set [1] (24 h) is given as “significantly reduced”. The “protection against decrease of cell viability induced by MPP” value in data set [2] (RGC-5, 24 h, MTT) is on record as “significantly blocked”. In addition, the “ChIP-PCR band for PAC1-R promoter sequence” value in data set [5] was “positive band”. For the same molecule, the “promoter activity of PACAP” value in [6] (0.01 μM–10 μM, 15 min) is recorded as “significantly enhanced”; in data set [6] (0.1 μM–10 μM, 15 min), “increased”. The “positive effect on PACAP’s promoter activity” value in data set [6] was “decreased”. Besides, the “nuclear translocation of M-PAC1-R (Cys25/Ala25)” value in data set [7] is listed as “significantly weaker than that of the wild-type PAC1-R; also recorded: can not induce significant trafficking or aggregation”. In addition, the “promoter activity of PAC1-R” value in [8] (0.1 μM–1 μM, 15 min) is reported as “significantly enhanced”. The “binding signal from titration of TAT” value in data set [9] is “no binding signal is detected”. For the same molecule, in [10], the “PAC1-R level in RGC-5 cells (immunofluorescence)” value is on record as “increase the PAC1-R level”. For the same molecule, the “nuclear translocation of PAC1-R in RGC-5 cells” value in data set [10] is recorded as “induce significant nuclear translocation of PAC1-R”. The “expression level of PACAP (ELISA)” value in data set [11] (0.1 μM–10 μM, 30 min) is on record as “significantly increase; also recorded: increased”. Also, the “positive effect on PACAP expression level” value in data set [11] is “decreased”. In data set [12] (30 min), the “PAC1-R expression by Western blot” value is listed as “increased positively with the concentrations”. Also, in data set [12] (Western blot, 30 min), the “PAC1-R truncated form (about 35 kDa)” value was “induced”. The “ChIP-PCR band for PACAP promoter sequence” value in data set [13] was “positive band”. The “binding to allosteric regulatory site” value in data set [14] (ref [19]) is “binds to the same allosteric regulatory site mainly through charge interaction”. For the same molecule, the “nuclear translocation of PAC1R-eGFP” value in data set [15] is “significantly detected”.
With GKRYKQRVKNK [PACAP(28-38)], the cytoprotective activities entry in data set [4] is on record as “significant cytoprotective activities”. Also, the “TUNEL signal (MPP-induced apoptosis)” value in data set [1] (24 h) is listed as “significantly reduced”. Further, the “protection against decrease of cell viability induced by MPP” value in data set [2] (RGC-5, 24 h, MTT) is “significantly blocked”. Besides, the “ChIP-PCR band for PAC1-R promoter sequence” value in data set [5] is listed as “positive band”. The “promoter activity of PACAP” value in data set [6] (0.1 μM–10 μM, 15 min) is reported as “significantly enhanced; also recorded: increased”. The “positive effect on PACAP’s promoter activity” value in data set [6] is recorded as “decreased”. Further, the “nuclear translocation of M-PAC1-R (Cys25/Ala25)” value in data set [7] is recorded as “significantly weaker than that of the wild-type PAC1-R; also recorded: can not induce significant trafficking or aggregation”. In addition, the “promoter activity of PAC1-R” value was “significantly enhanced” in [8] (0.1 μM–1 μM, 15 min) and “significantly enhanced” in [8] (0.1–100 μM, 15 min (legend of Figure 3B), *P<0.01 vs 0 μM). The “PAC1-R level in RGC-5 cells (immunofluorescence)” value in data set [10] is reported as “increase the PAC1-R level”. The “nuclear translocation of PAC1-R in RGC-5 cells” value in data set [10] is on record as “induce significant nuclear translocation of PAC1-R”. In addition, the “expression level of PACAP (ELISA)” value in data set [11] (0.01 μM–10 μM, 30 min) is “significantly increase”; in data set [11] (0.1 μM–10 μM, 30 min) it was “increased”. In addition, in [11], the “positive effect on PACAP expression level” value is “decreased”. For the same molecule, the “PAC1-R expression by Western blot” value in data set [12] (30 min) is recorded as “increased positively with the concentrations”. Moreover, the “PAC1-R truncated form (about 35 kDa)” value in data set [12] (Western blot, 30 min) is reported as “induced”. In addition, in data set [13], the “ChIP-PCR band for PACAP promoter sequence” value is reported as “positive band”. Also, the “binding to allosteric regulatory site” value in data set [14] (ref [16], [17]) is “binds to the allosteric regulatory site through both conformational and charge interaction”. Moreover, in data set [15], the “nuclear translocation of PAC1R-eGFP” value is recorded as “significantly detected”.
For the molecule “pituitary adenylate cyclase-activating polypeptide (HSDGIFTDSYSRYRKQMAVKKYLAAVLGKRYKQRVKNK; ends and bridges not checked; UniProt P18509 132-169, looked up) [PACAP]”, the “therapeutic effect mediated by PAC1-R” value in data set [16] was “significant therapeutic effect”.
Take `CCCCCCCCCCCCCCC(Br)C(=O)O` (stereo not drawn) [2-bromopalmitate, reference compound]: the “inhibition of anti-apoptotic activities of PACAP(28-38) and TAT” value in data set [1] (50 μM 2-bromopalmitate, TUNEL) is “significantly inhibited”. In addition, in data set [6] (50 μM 2-bromopalmitate, 15 min), the “inhibition of PACAP(28-38)- or TAT-induced PACAP promoter activity” value is recorded as “significantly inhibited”. Moreover, the “inhibition of PACAP(28-38)- or TAT-induced PAC1-R promoter activity” value in [8] (50 μM 2-bromopalmitate, 15 min) was “significantly inhibited”. Also, in data set [10] (setting [19]), the “inhibition of nuclear translocation of PAC1-R induced by PACAP(28-38) or TAT” value was “effectively inhibited” and the “inhibition of up-regulation of PAC1-R induced by PACAP(28-38) or TAT” value is on record as “effectively inhibited”. In addition, the “inhibition of PACAP(28-38)- or TAT-induced PACAP expression” value in [11] (50 μM 2-bromopalmitate, 30 min, ELISA) is given as “inhibited”. Besides, in [12] (50 μM 2-bromopalmitate with PACAP(28-38) or TAT, Western blot), the “truncated forms of PAC1-R with molecular weight smaller than 35 kDa” value was “decrease”. In data set [12] (50 μM 2-bromopalmitate, 30 min, Western blot), the “inhibition of PACAP(28-38)- or TAT-induced PAC1-R expression” value is on record as “inhibited”. Further, in data set [17] (ref [23]), the “inhibition of oxidative stress-induced nuclear translocation and increase of PAC1-R expression” value was “can inhibit”.
As to “PACAP38: form of PACAP, ligand of PAC1-R (HSDGIFTDSYSRYRKQMAVKKYLAAVLGKRYKQRVKNK; ends and bridges not checked; UniProt P18509 132-169, looked up)”, the “activation of PAC1-R” value in data set [3] (compared with PACAP27, ref [2]) is “significantly more complete and effective activity than PACAP27”. Moreover, in data set [17] (ref [22], [23]), the “PAC1-R’s own expression” value is reported as “up-regulate PAC1-R’s own expression” and the “nuclear translocation of PAC1-R” value is “induce the nuclear translocation of PAC1-R”.
Consider GKRYKQRVKNK (ends and bridges not checked) [PACAP(28-38)], for which, in [18], the Ka was found to be 635000 M⁻¹.
Still for that read-out and setting: the same measure for GRKKRRQRRRP [TAT]: 503000 M⁻¹.
